S100A4 MyoIIA: inhibitors of S100A4-myosin IIA peptide binding, primary screen, biochemical, fluorescence polarization, TAMRA-MyoIIA peptide | Protein S100-A4 (Homo sapiens), P26447 | inhibition, % at 10.7 µM | hit rate 0.14% among 360,000;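 active = mean inhibition of at least 70% across replicates, with every replicate also reaching that level; inconclusive = mean inhibition reaches 70% but some replicates fall short; inactive = mean inhibition below 70%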
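Test system: S100A4 monomer protein. Medium: HEPES buffer with Ca2+, pH 7.2. Reagent: fluorescent myosin IIA peptide, 5 nM. Compound dosing: single-point compound testing. Timing: 5 min between mix addition and reading. Benchmarks: DMSO neutral and TFP positive wells.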
CFTR F508del cor: F508del CFTR correction, initial screen, CFBE line, single point | CFBE cells, YFP halide quenching; stimulated with forskolin plus potentiator P3; % fluorescence drop versus neutral controls | AID 720511, 2013 | activity (quench increase), % at 7.58 µM | hit rate 0.36% among 350,000;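 active = mean added fluorescence quench of at least 8% versus neutral control, with both replicates also reaching 8%; inconclusive = only one of the mean or replicate conditions met; inactive = mean below 8% and not both replicates reaching 8%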;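 also: cells transiently co-express mutant CFTR-F508del with the halide-sensitive YFP; corrector assay measuring rescue of mutant channel to the surface after 24 h compound exposure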
SIRT5 inh: SIRT5 desuccinylase inhibitors, primary screen, biochemical, fluorescence imaging, single point, set 5; hit rate 1.1% among 330,000; inhibition, % at 15 µM; Purified SirT5, succinyl-peptide AMC, trypsin-coupled fluorescence; AID 652115, 2013; NAD-dependent protein deacylase sirtuin-5, mitochondrial (Homo sapiens), Q9NXA8; in the data active = inhibition above about 15%; inconclusive = no clear call, values can overlap the other calls
ERAP1 HTS inh: human ERAP1 aminopeptidase inhibitors, primary screen, biochemical, single point, plate reader | recombinant ERAP1, Leu-AMC fluorescence, 60 min | inhibition, % at 10.7 µM | hit rate 0.15% among 340,000 | AID 652197, 2013;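 active = mean replicate inhibition of at least 30%, or all replicates individually reaching that 30% level; inactive = mean below 30% and not every replicate reaching it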;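 also: 0% = neutral control wells and 100% = L-leucinethiol positive control wells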
Ecoli rRNA inh: reduced GFP signal of wild-type E. coli, primary screen, bacterial rRNA inhibitor project, GFP/RFP fluorescence, OD600, single point | E. coli WT GFP vs humanized-ribosome RFP mutants, 24 h; active compounds read low; DMSO median 0, no signal -100 | GFP signal change (wild-type ribosome), % (no concentration beside the values) | hit rate 1.6% among 350,000 | AID 720706, 2013;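 active = significant combined selectivity score with lowered wild-type GFP, culture density cut under 30%, mutant RFP and density less affected; inactive = any of these conditions unmet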
AID977621: growth inhibition of wild-type GFP E. coli, dose response, H69 mutant RFP, cherry-pick | shares compounds with Ecoli rRNA inh | E. coli wild-type GFP strain growth, fluorescence, 24 h | activity change, negative = inhibition at 50 µM | 1,900 tested, under 10 active | AID 977621, 2014;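 active = Wild-type ribosome reporter drop at least double the humanized mutant ribosome reporter drop, growth loss under a set limit; inconclusive = no clear call, values can overlap the other calls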;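 also: wild-type GFP and H69 mutant RFP strains grown together 50/50 in each well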
AID977628: E. coli growth inhibition, wild-type GFP versus h24 humanized RFP strain, dose response, h24 mutant RFP vs wild-type GFP, cherry-pick; E. coli WT GFP strain growth, fluorescence, 24 h; 1,900 tested, under 10 active; activity change, negative = inhibition at 50 µM; shares compounds with Ecoli rRNA inh;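 active = compound lowering the normal-ribosome reporter at least twice as much as the humanized-ribosome reporter, growth loss under a set limit; inconclusive = no clear call, values can overlap the other calls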;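 also: wild-type GFP and h24 humanized RFP strains co-cultured 1 to 1 per well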
Active calls of the source: *; ? = inconclusive; . = no result given. Only some compounds are listed: those with a hit (about 3.1% of all), similar ones and a draw of the others.

SMILES | S100A4 MyoIIA | CFTR F508del cor | SIRT5 inh | ERAP1 HTS inh | Ecoli rRNA inh | AID977621 | AID977628
CC12c3ccccc3C(c3ccccc31)C1C(=O)N(c3ccncc3)C(=O)C12 (stereo unspecified) | -4 | -1 | -2 | -4 | -14 | . | .
COc1cc(SC)ccc1C(=O)N(Cc1ccccc1)c1ccccn1 | 1 | -1 | 1 | -2 | -19* | -7.6 | -8.2
Cc1ccc(C)c(NC(=S)N2CCN(c3ccccn3)CC2)c1 | -5 | -3 | 0 | 0 | 0 | . | .
COc1cccc2sc(N(CCCN(C)C)C(=O)c3ccc(S(=O)(=O)N4CCCc5ccccc54)cc3)nc12 | 3 | 0 | -5 | -9 | -59 | . | .
C[C@H]1CN([C@@H](C)CO)C(=O)c2cccc(NC(=O)Nc3cccc4ccccc34)c2O[C@@H]1CN(C)C(=O)Nc1ccc2c(c1)OCO2 | -11 | -3 | 0 | -2 | -3 | . | .
CO[C@@H]1CN(C)C(=O)c2cc(NC(=O)Cc3ccccc3)ccc2OC[C@H](C)NC[C@@H]1C | 1 | 0 | -9 | . | 2 | . | .
Cn1c(CC2C(=O)Nc3ccc(Br)cc32)nc2ccccc2c1=O (stereo unspecified) | 2 | 2 | 2 | -5 | -29* | -1.9 | 3.7
COc1cccc(NC(=O)c2ccc(NCCCN3CC(C)CC(C)C3)c([N+](=O)[O-])c2)c1 (stereo unspecified) | -5 | 4 | . | -2 | -46* | ? | -5.1
CN(C(=O)CN1C(=O)NC2(CCc3ccccc32)C1=O)C1CCCCC1 (stereo unspecified) | -1 | 0 | . | 3 | -13* | ? | -14
O=C(Cc1ccccc1Cl)Nc1nc2ccccc2[nH]1 | -1 | 4 | -2 | . | -20* | -8.9 | ?
O=[N+]([O-])c1ccc(Cl)cc1N1CCCCC1 | -4 | -1 | -3 | -3 | 21 | . | .
Cc1csc(SCc2nc3scc(-c4ccccc4)c3c(=O)[nH]2)n1 | -8 | -1 | -2 | -2 | -24* | 0.6 | -8.5
CCC(Cc1c(I)cc(I)c(N)c1I)C(=O)O (stereo unspecified) | -4 | -3 | 2 | 17 | -35 | . | .
COc1ccc(-c2c[n+]3c(n2-c2ccccc2)SCC3)cc1 | -1 | -3 | 4 | 2 | 0 | . | .
CC(C)C#Cc1cnc2c(c1)C(=O)N([C@H](C)CO)C[C@H](C)[C@@H](CN(C)C(=O)c1cccnc1)O2 | 55 | -2 | -4 | -1 | 10 | . | .
COc1cccc(-c2ccc(NC(=O)C3CCCN(Cc4cnn(C(C)C)c4)C3)cc2)c1 (stereo unspecified) | 16 | 0 | -2 | -25 | -24* | . | -0.47
O=C(CSc1nnc(Cc2ccccc2)o1)c1ccccc1 | 5 | -2 | -1 | -6 | -6 | . | .
COc1cc(OC)cc(-c2nc3ccccc3c(=O)n2OC(=O)c2ccc(C)c(C)c2)c1 | -4 | 9.1* | -2 | 0 | -22* | -8.3 | -3.7
COC(=O)c1ccc2nc(-c3ccco3)c(Cc3ccc(C)cc3)n2c1 | -5 | 0 | -15 | 2 | -29* | -6.3 | ?
O=C(C[N+]1(CC#Cc2ccccc2)CCOCC1)c1ccccc1 | -6 | 0 | -3 | 10 | -5 | . | .
O=C(NCC[C@@H]1CC[C@H](NC(=O)C2CC2)[C@@H](CO)O1)c1cnccn1 | 5 | -1 | 2 | 0 | -2 | . | .
C[C@@H]1CN([C@H](C)CO)C(=O)c2cccc(NC(=O)c3ccncc3)c2O[C@H]1CN(C)Cc1ccc(C(F)(F)F)cc1 | -10 | -3 | -1 | 0 | -13 | . | .
Cc1cc(OCC(=O)N(Cc2ccco2)C2CCS(=O)(=O)C2)ccc1Cl (stereo unspecified) | 3 | 3 | 5 | -3 | -19* | ? | .
C[C@@H]1CN([C@@H](C)CO)C(=O)c2cccc(NC(=O)Nc3cccc4ccccc34)c2O[C@H]1CN(C)C(=O)Nc1cccc2ccccc12 | -15 | 4 | 0 | 1 | 0 | . | .
CO[C@H]1CN(C)C(=O)c2cc(NC(C)=O)ccc2OC[C@H](C)N(Cc2ccc(F)cc2)C[C@H]1C | 39 | 1 | -1 | 0 | -2 | . | .
SMILES | S100A4 MyoIIA | CFTR F508del cor | SIRT5 inh | ERAP1 HTS inh | Ecoli rRNA inh | AID977621 | AID977628
COC(=O)c1ccc2nc(-c3ccco3)c(Cc3cccc(F)c3)n2c1 | -5 | 1 | 1 | -1 | 9 | . | .
COc1ccc(NC(=O)c2cccs2)cc1C(=O)N1CCN(c2ccccc2)CC1 | -3 | 2 | -3 | 0 | -21* | -7 | -14
Cc1c(C(=O)NCCSCc2c(F)cccc2Cl)cnn1-c1ccc(F)cc1 | -1 | . | -1 | 3 | -36* | . | .
COC(=O)C[C@@H]1C[C@@H]2c3cc(NC(=O)C4CCC4)ccc3O[C@@H]2[C@@H](CO)O1 | 10 | 2 | -1 | -1 | 0 | . | .
Cc1cccc(C(=O)NCC(=O)N2CC=C(c3ccccc3)CC2)c1 | 11 | -1 | 0 | 0 | -30* | 0.37 | ?
COc1cccc(NC(=O)N2C[C@H](O)COC[C@H]3O[C@H](CC(=O)NCc4ccccc4F)CC[C@@H]32)c1 | -4 | 1 | 3 | -1 | -2 | . | .
CC(C)CC#Cc1cnc2c(c1)C(=O)N([C@@H](C)CO)C[C@@H](C)[C@@H](CN(C)C(=O)Cc1ccncc1)O2 | -9 | . | -2 | 1 | -2 | . | .
CCOc1ccc(/C=C(\C#N)C(=O)c2c(C)[nH]c3ccccc23)cc1OC | 1 | 1 | 2 | -9 | -11 | . | .
CCCCn1c(=O)[nH]c(=O)c2c1nc(-c1ccccc1F)n2Cc1ccccc1 | -7 | 0 | -6 | -2 | -26* | -6.6 | ?
COc1ccccc1N(C)S(=O)(=O)c1ccc(Cl)c(C(=O)NC2=NCCS2)c1 | 2 | -1 | -1 | -5 | -30* | -15 | ?
CC(C)Nc1nnc(SCC(=O)Nc2sccc2C#N)s1 | -3 | -3 | -4 | -2 | -25* | . | ?
O=C(C[C@H]1C[C@@H]2c3cc(NC(=O)C4CCOCC4)ccc3O[C@@H]2[C@H](CO)O1)NCC(F)(F)F | 19 | 0 | 0 | 0 | 4 | . | .
COc1cccc(NC(=O)c2ccc(C(=O)c3ccccc3)o2)c1 | -3 | 1 | 0 | -1 | -33* | -15 | .
COC(=O)c1ccc2nc(-c3ccc(F)cc3)c(Cc3cccc(F)c3)n2c1 | 1 | 3 | -3 | -1 | -24* | -3.1 | -6
N#C[C@@H]1[C@@H](c2ccccc2C2=CCCCC2)[C@@H](CO)N1C(=O)Cc1ccncc1 | -1 | 1 | 2 | 4 | -4 | . | .

High-throughput results from PubChem.
